Assay outcomes deposited in PubChem by several laboratories.
OX1R antag-1 = OX1R (human) antagonism | OX1R-expressing cells, FRET antagonist read-out | inhibition, % at 6.6 µM | 330,000 tested, 1.8% active; in the data active = inhibition mostly above about 38%, no sharp cut-off; inactive = mostly below about 40%;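 also: 0% = agonist challenge alone and 100% = reference antagonist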
PGE2 EP2 inh = blocks the human prostaglandin E2 receptor EP2; P43116; C6 glioma cells expressing human EP2, cAMP TR-FRET; cells stimulated with saturating PGE2; inhibition, % at 25 µM; 260,000 tested, 0.52% active; AID 1422;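 active = percent inhibition above 40 after rounding to a whole number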;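 also: rat C6 glioma host cells with rolipram phosphodiesterase inhibitor present; the protocol text gives 20 µM as final concentration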
Target sequence (P43116 whole entry, looked up): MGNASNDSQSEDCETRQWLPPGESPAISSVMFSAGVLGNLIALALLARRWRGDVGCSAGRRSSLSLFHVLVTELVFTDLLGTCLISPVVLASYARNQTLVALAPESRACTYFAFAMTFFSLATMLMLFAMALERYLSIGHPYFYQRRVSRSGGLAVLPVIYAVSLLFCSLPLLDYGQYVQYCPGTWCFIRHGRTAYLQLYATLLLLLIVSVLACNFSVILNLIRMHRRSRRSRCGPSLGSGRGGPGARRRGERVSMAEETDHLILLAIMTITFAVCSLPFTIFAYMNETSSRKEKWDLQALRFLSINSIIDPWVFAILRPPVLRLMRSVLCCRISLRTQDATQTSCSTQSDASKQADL
EP2 modulator = modulates human prostaglandin E2 receptor EP2 signaling; 260,000 tested, 0.83% active; EP2-expressing cells, cAMP HTRF FRET, PGE2 co-stimulation; induction, % at 25 µM;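 active = compounds whose cAMP rise, as percent of the full-agonist control response, exceeds 60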;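 also: rat C6 glioma line stably carrying human EP2 under a CMV promoter; the protocol text gives 20 µM as final concentration; 100% = response of wells given 1 µM PGE2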
OX1R antag-2 = human HCRTR1 antagonism | CHO/OX1R cells, Fluo-8 calcium fluorescence, orexin A | 330,000 tested, 0.43% active | inhibition, % at 5 µM | O43613;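 active = inhibition above its plate's threshold, mean inhibition of all tested compounds on the plate plus 3 SD, cut at about 37% in these data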;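 also: 0% = orexin A challenge wells and 100% = SB-334867-A antagonist wells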
CHO parental Ca = counter-screen for OX1R antagonists: effect in parental CHO cells. parental CHO-K1, ATP-induced calcium, Fluo-8 fluorescence. inhibition, % at 5.6 µM. 330,000 tested, 0.63% active. AID 463079;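 active = inhibition above that plate's mean sample inhibition plus 3 SD, cut at about 26% in these data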;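 also: 0% = ATP-challenged DMSO wells and 100% = DMSO wells without ATP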
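Test system: untransfected parental CHO cell line. Compound: one dose, 5.6 µM nominal. Detection: intracellular calcium via Fluo-8 no-wash fluorescent dye. Measure: % inhibition. Benchmarks: ATP-challenged DMSO wells low, unchallenged DMSO wells high.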
GPR7 antagonist = human neuropeptides B/W receptor 1 antagonism; P48145; GPR7-expressing cells, fluorescence antagonist assay; inhibition, % at 4.4 µM; 290,000 tested, 1.1% active; in the data active = inhibition above about 16%, passing the limit was not always enough;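 also: cells stimulated with the agonist NPW; 0% = agonist with vehicle and 100% = vehicle without agonist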
* hit, by the source's call; nt = no result shown; ! = not active in a repeat. Shown are actives, neighbours in structure and some others; about 3.7% of the full set was active somewhere.

SMILES | OX1R antag-1 | PGE2 EP2 inh | EP2 modulator | OX1R antag-2 | CHO parental Ca | GPR7 antagonist
O=C(CCCCCN1C(=O)c2cccc3cccc(c23)C1=O)NCCO | 52* | 7 | -8 | -9 | -11 | -9
CC(=O)c1cc(F)c(N2CCN(C(=O)Cc3ccccc3)CC2)cc1C | 70 | 7 | 2 | 59* | 36 | 12
CCOC(=O)/C(=C\c1cccnc1)C(=O)c1cc(C(C)=O)c(Nc2ccccc2)s1 | 11 | 38 | -18 | 24 | 31 | 30*
NNC(=O)C1CCCN1S(=O)(=O)c1ccc(Cl)cc1 (centres undefined) | 17 | 25 | -21 | -22 | -29 | -4
Cc1cc(C)n(CCc2nc(-c3cc4ccccc4o3)cs2)n1 | 55 | nt | -60 | 55* | 38* | -5
COc1ccc(-c2cc(C(=O)N(C)Cc3cccc(OC)c3OC)c3ccccc3n2)cc1OC | 36 | nt | nt | -36 | -32 | -9
FC(F)Sc1ccc(NC(=S)NC2CCCC2)cc1 | 26 | 8 | -67 | 11 | 60* | -8
CCCSc1nc(N)c(C#N)c(-c2ccc(C)cc2)c1C#N | 17 | 17 | 39 | 5 | 41* | -7
COc1ccccc1CN(C)C(=O)CSc1nnc(C2CC2)n1C1CC1 | 14 | nt | nt | -16 | -14 | nt
COc1ccc(C(=O)COC(=O)c2sc(C)nc2C)cc1Cl | 5 | nt | nt | 11 | -2 | nt
O=C(COC(=O)c1cc(-c2cccs2)nc2ccccc12)NCc1ccco1 | 72* | 18 | 0 | 17 | -12 | -6
Cc1sc(NC(=O)Cn2cnc3ccccc3c2=O)nc1-c1ccc(Cl)cc1 | nt | 8 | -6 | nt | nt | nt
CN(C)CCCN1C(=O)c2cccc3cccc(c23)C1=O | 56* | nt | nt | -12 | -9 | -16
CCOC(=O)C1CCCN(C(=O)c2cccc(S(=O)(=O)N(C)c3ccc(C)cc3)c2)C1 (centres undefined) | 58* | nt | nt | 31 | -11 | nt
CC(=O)CSc1nnc2c3ccccc3nc(C(C)(C)C)n12 | 29 | 14 | 61* | -28 | -8 | 2
CC(OCC(O)CN1CCCCC1CCO)c1ccc(Cl)cc1 (centres undefined) | 9 | nt | nt | -24 | -10 | -7
C=CCn1c(N2CCC(C(=O)NCC(C)C)CC2)nc2ccccc21 | nt | 6 | -30 | nt | nt | nt
NCC(c1ccco1)c1c[nH]c2ccccc12 (centres undefined) | nt | nt | nt | nt | nt | 5
Cc1cc(C)n(Cc2ccc(Cl)nc2)n1 | 22 | 5 | 5 | 5 | 3 | -11
COc1cc(C(=O)Nc2ccc(S(=O)(=O)Nc3nccc(C)n3)cc2)cc(OC)c1OC | 26 | 15 | 6 | 0 | -7 | 8
Cn1c2ccccc2c(=O)c2cc(C#Cc3ccsc3)ccc21 | 47 | nt | nt | -1 | -15 | 2
O=[N+]([O-])c1cc(-c2nc(-c3ccncc3)no2)ccc1Cl | 59 | 7 | -1 | -2 | 3 | -11
c1ccc(CNc2cnccn2)cc1 | 7 | 6 | 19 | -13 | -5 | -6
CC1(C)C2CCC1(CS(=O)(=O)N1CCOCC1)C(=O)C2 (centres undefined) | 0 | 96* | 0 | -21 | -6 | -4
CSc1ccccc1NC(=O)CN(C)Cc1ccc(Br)cc1 | 16 | 4 | 29 | -38 | -32 | -6
SMILES | OX1R antag-1 | PGE2 EP2 inh | EP2 modulator | OX1R antag-2 | CHO parental Ca | GPR7 antagonist
CSc1nnc2c(n1)OC(c1ccc(C(=O)O)cc1)N(C(C)=O)c1ccccc1-2 (centres undefined) | 50* | 9 | 19 | -3 | -5 | 0
Cc1cccc(-c2noc(CN(C(=O)c3ccc(Br)o3)C(C)C)n2)c1 | 35 | 7 | 30 | -21 | -15 | -10
Cc1ccc(CN(C)C(=O)COC(=O)CSc2ccc(C(N)=O)cc2[N+](=O)[O-])cc1 | 58* | nt | nt | -25 | -10 | nt
O=C(c1cc(-c2ccccc2)nc2ccccc12)N1N=C(C(F)F)CC1(O)C(F)F (centres undefined) | 19 | 11 | -8 | -26 | -27 | -9
CCC(CC)COC(=O)C(C#N)c1nc2ccccc2nc1N1CCN(CC)CC1 (centres undefined) | 8 | 5 | 9 | -11 | -23 | 4
COc1ccccc1CN1CCN(Cc2ccc3ccccc3c2)CC1 | -4 | nt | nt | -22 | -19 | -4
O=C(CCN1C(=O)c2cccc3cccc(c23)C1=O)NCc1cccnc1 | 47* | 6 | 6 | -28 | -5 | -2
CCCNC(=O)C(Cc1cccc(Br)c1)NC(=O)c1ccc(C#N)cc1 (centres undefined) | 2 | nt | nt | -10 | -16 | nt
CCCCSc1nc(C)nc2c1c(=O)n(C)c(=O)n2C | 4 | 10 | 63* | -17 | -14 | -12
O=C(O)[C@H]1CCCC[C@@H]1c1c2ccc(=O)c(O)c-2oc2c(O)c(O)ccc12 | nt | 42* | -17 | nt | nt | nt
CCOc1ccc(CN2CCN(Cc3cc4ccccc4[nH]3)CC2CCO)cc1 (centres undefined) | nt | 8 | -85 | nt | nt | 13
COc1ccc(N2CC(C(=O)Nc3nnc(C4CCCCC4)s3)CC2=O)cc1 (centres undefined) | 10 | nt | nt | -15 | -10 | 8
O=[N+]([O-])c1ccc(Nc2ccccc2)c2nonc12 | 68* | nt | nt | 17 | 16 | 4
C=CCn1c(CCNC(=O)c2ccco2)nc2ccccc21 | 13 | nt | nt | -3 | -3 | -7
COc1cc(NC(=O)CSCC(=O)Nc2cc(OC)cc(OC)c2)cc(OC)c1 | 63* | 3 | 15 | 1 | -7 | -3
COc1cccc2c1-c1c(O)cccc1C2=O | 12 | nt | nt | -6 | -5 | -7
COc1ccccc1N1C(=O)CC(Nc2ccc(N3CCOCC3)cc2)C1=O (centres undefined) | 71* | 30 | 7 | -18 | 5 | -12
COc1ccc(OC)c(C(c2nnnn2CCc2ccccc2)N2CCC(C)CC2)c1 (centres undefined) | nt | 5 | 14 | nt | nt | nt
COc1ccc(CCNC(=O)COc2ccc(S(=O)(=O)NC(C)C)cc2Cl)cc1OC | 47* | 7 | 15 | 16 | -5 | -9
O=C(COC(=O)[C@H](Cc1ccccc1)NC(=O)c1ccco1)NC(c1ccccc1)c1ccccc1 | 14 | 11 | 62* | -8 | -14 | 2
Cc1nn(Cc2c(Cl)cccc2Cl)c(C)c1NC(=O)/C=C/c1cnn(C)c1C | 56* | 7 | -1 | 6 | -5 | 1
CCN(C(=O)CN1C(=O)S/C(=C\c2ccc(F)cc2)C1=O)C1CCS(=O)(=O)C1 (centres undefined) | 41* | nt | nt | -20 | -6 | 6
CCN1C(=O)N/C(=C/c2ccc(Sc3ccc(C)cc3)o2)C1=O | 52 | 7 | -14 | 61* | 64* | 7
Cc1ccc(CN(C)C(=O)COC(=O)CSc2ccc([N+](=O)[O-])cc2)cc1 | 25 | nt | nt | -12 | -12 | nt
CCOC(=O)C(=O)NNc1ccc(Cl)cc1 | 3 | 2 | -1 | -3 | 2 | -7
